We go through 1 compound from ChEMBL document CHEMBL1156262, “Substituted benzothiophene or benzofuran derivatives as a novel class of bone morphogenetic protein-2 up-regulators: synthesis, structure-activity relationships, and preventive bone loss efficacies in senescence accelerated mice (SAMP6) and ovariectomized rats” (J Med Chem, 2010).

In series [1] the test system is Mus musculus. As to the kind of experiment: Induction of bone mineral density in SAMP6 mouse assessed as spine BMD at 30 mg/kg/day, po measured first 2 months. The format is functional, organism-based. The gist of the method:
(§1)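 SAMP6 mice, 5 months old, n = 5 per group, given compound in 0.5% methylcellulose by gavage daily. Dual-energy X-ray absorptiometry under pentobarbital anaesthesia (50 mg/kg ip), animals prone, at 0, 4, 8 and 12 weeks of treatment. Regions of interest were whole body, spine and left hind leg.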

In series [2] the test system is Mus musculus. As to the kind of experiment: Induction of bone formation in SAMP6 mouse right femora assessed as trabecular bone volume percentage at 30 mg/kg/day, po measured after 3 months by bone histomorphometry. The format is functional, Trabecula. The gist of the method:
(§2)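 SAMP6 mice, 5 months old, n = 5 per group (3 male, 2 female), randomized by initial BMD. Given compound in 0.5% methylcellulose by gavage daily for 3 months. Proximal third of the right femur fixed in 4% paraformaldehyde, cut as undecalcified sections, and scored by image analysis for histomorphometry.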

The subject of series [3] is Mus musculus. As to the kind of experiment: Induction of bone formation in SAMP6 mouse right femora assessed as average osteoid width at 30 mg/kg/day, po measured after 3 months by bone histomorphometry. The format is functional. In short, it runs like this: as §2
Series [4] has as its system Rattus norvegicus. The series is described as follows: Toxicity in rat assessed as pathological changes in liver at 150 mg/kg/day, po after 3 months by histomorphology. The format is organism-based. Also noted: route oral. The conditions noted are these: in vivo. The gist of the method:
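Rats, n = 7, given oral doses of 150 mg/kg/day for 3 months. Heart, liver, spleen, lung and kidney examined histologically for pathological change.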

The subject of series [5] is Mus musculus. The series is described as follows: Induction of bone mineral density in SAMP6 mouse assessed as left hind leg BMD at 30 mg/kg/day, po measured after 3 months. In kind it is functional. The gist of the method: as §1
For series [6], the system named is Mus musculus. As to the kind of experiment: Toxicity in SAMP6 mouse assessed as pathological changes in lung at 30 mg/kg/day, po after 3 months by histomorphology. The format is organism-based. Also noted: route oral. The following applies: in vivo. The gist of the method:
(§3)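 SAMP6 mice, n = 5 per group, dosed orally at 30 mg/kg/day in 0.5% methylcellulose for 3 months. Heart, liver, spleen, lung and kidney harvested, weighed and examined histologically. Organ/body weight indexes, body weight, and 24 h water and food intake (g/g body weight) compared with vehicle controls.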

The test system of series [7] is Rattus norvegicus. As to the kind of experiment: Prevention of bone loss in po dosed ovariectomized rat assessed as increase in number, thickness, area and connectivity of trabecula after 3 months by histomorphometry Leica Qwin image analysis. In kind it is functional, organism-based. The gist of the method: (§4)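 Female rats (205–235 g) randomized by body weight, n = 7 per group: sham, ovariectomized with vehicle, ovariectomized with raloxifene 5 mg/kg/day, and ovariectomized with compound at 7.5, 15 or 30 mg/kg/day. All dosing oral for 3 months. Undecalcified proximal tibia sections analysed by histomorphometry, with comparisons against the sham and ovariectomized groups.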

Series [8] has as its system Mus musculus. As to the kind of experiment: Toxicity in SAMP6 mouse assessed as pathological changes in liver at 30 mg/kg/day, po after 3 months by histomorphology. In kind it is organism-based. The arrangement: route oral. The conditions noted are these: in vivo. In short, it runs like this: as §3
A short description of series [9]: Induction of BMP2 expression in mouse calcarial MC3T3-E1 cells stably transfected with mouse BMP2 promotor-luciferase assessed as upregulation rate at 4 uM. In kind it is functional, cell-based. In short, it runs like this:
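Reporter assay in murine calvarial MC3T3-E1 cells stably carrying the mouse BMP-2 promoter fused to firefly luciferase (pGL4BMP-2). Cells grown in DMEM with 10% heat-inactivated FBS at 37 °C and 5% CO2. Test compounds at 4.0 μM; lovastatin at 0.4 μM as positive control; 0.1% DMSO as negative control. Up-regulation rate = (RLU of test − RLU of negative control)/RLU of negative control × 100.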

The test system of series [10] is Rattus norvegicus. As to the kind of experiment: Induction of bone formation in ovariectomized rat assessed as increase in trabecular bone volume percentage at 30 mg/kg/day, po after 3 months. In kind it is functional, organism-based. The conditions noted are these: Trabecula. In short, it runs like this: as §4

The source made the active and inactive calls. No cut-off for these calls is given here.

With `CC(=O)c1cc2ccccc2s1`, the outcome in series [1] and in series [10] was Active. The Activity was 4.95% in series [2]; 5.55 µm in [3]; “Non-toxic” in series [4]; 0.05 g/cm2 in series [5]; “Non-toxic” in [6]; “Dose-dependent effect” in [7]. For the same compound, the results for the Activity result in series [8] and in series [9] were “Non-toxic” and 35.6%, respectively.
